We go through 16 molecules from ChEMBL document CHEMBL4266004, “Series of Alkynyl-Substituted Thienopyrimidines as Inhibitors of Protozoan Parasite Proliferation” (ACS Med Chem Lett, 2018).

Data set [1] in a line: Cytotoxicity against human HepG2 cells. The format is cell-based. Conditions: read-out: TC50 (the source's name).
The test system of data set [2] is Trypanosoma brucei brucei. Briefly: Antitrypanosomal activity against Trypanosoma brucei brucei 427 at 5 uM after 48 hrs by presto blue dye based fluorescence assay relative to control. The format is functional. The procedure, abridged: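 Single-concentration screen of bloodstream T. brucei cultures at 5 μM, 5 × 10^4 cells/mL; percent proliferation inhibition recorded.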

Data set [3] relates to Trypanosoma brucei brucei. In words: Antitrypanosomal activity against Trypanosoma brucei brucei 427 after 48 hrs by presto blue dye based fluorescence assay. The class given is functional, organism-based. Conditions: Trypanosoma brucei, 427, 48 h.
Data set [4] in a line: Selectivity ratio of EC50 for antimalarial activity against Plasmodium falciparum W2 trophozoites to EC50 for atimalarial activity against Plasmodium falciparum D6 trophozoites. The format is functional.
Another data set concerns Plasmodium falciparum. In words: Antimalarial activity against Plasmodium falciparum D6 trophozoites after 72 hrs by SYBR Green I dye-based fluorescence assay. The class given is functional, organism-based. The note with it: D6, 72 h. The method in brief: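 P. falciparum D6 strain; compounds run in duplicate or quadruplicate; EC50 determined from dose-response.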
The nature of data set [5]: Selectivity index, ratio of TC50 for human HepG2 cells to EC50 for Leishmania major intracellular amastigotes harboring luciferase infected in mouse RAW264.7 cells. The note with it: read-out: Selectivity Index. The format is toxicity, cell-based. The method in brief:
(§1)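 L. major amastigotes screened in duplicate or quadruplicate. Selectivity derived as HepG2 TC50 / L. major EC50.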

A further data set has as its system Leishmania major. In words: Antileishmanial activity against Leishmania major intracellular amastigotes harboring luciferase infected in mouse RAW264.7 cells after 96 hrs by luminescence assay. The format is functional, organism-based. Conditions: RAW264.7, 96 h. The method in brief:
as §1

Data set [6] is described as follows: Selectivity index, ratio of TC50 for human HepG2 cells to EC50 for Plasmodium falciparum D6 trophozoites. The format is toxicity. Conditions: read-out: Selectivity Index. The procedure, abridged: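 P. falciparum D6 screened in duplicate or quadruplicate. Selectivity = HepG2 TC50 / P. falciparum EC50.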
Data set [7] can be described thus: Selectivity ratio of EC50 for antimalarial activity against Plasmodium falciparum C235 trophozoites to EC50 for atimalarial activity against Plasmodium falciparum D6 trophozoites. The format is functional.
A short description of data set [8]: Cytotoxicity against mouse NIH/3T3 cells. Conditions: read-out: TC50 (the source's name). The format is cell-based, NIH3T3.
In the next data set the test system is Trypanosoma cruzi. Briefly: Antitrypanosomal activity against Trypanosoma cruzi Tulahuen intracellular amastigote harboring beta-galactosidase infected in mouse NIH/3T3 cells after 96 hrs by CPRG reagent based assay. The class given is functional, organism-based. Conditions: NIH3T3, 96 h.
Data set [9] can be described thus: Selectivity index, ratio of TC50 for human HepG2 cells to EC50 for Trypanosoma brucei brucei 427. The class given is toxicity. The note with it: read-out: Selectivity Index.
Data set [10] can be described thus: Selectivity index, ratio of TC50 for mouse NIH/3T3 cells to EC50 for Trypanosoma cruzi Tulahuen intracellular amastigote harboring beta-galactosidase. The format is toxicity, cell-based. The note with it: read-out: Selectivity Index. The procedure, abridged: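 NIH 3T3 cells, the host line for intracellular T. cruzi amastigote culture, tested for toxicity. Selectivity = NIH3T3 TC50 / T. cruzi EC50.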

The next data set deals with Trypanosoma brucei. In words: Antiparasitic activity against Trypanosoma brucei. The class given is functional, organism-based.

Some results are limits rather than exact numbers.

Consider `Fc1cccc(COc2ccc(Nc3ncnc4sc(C#CCN5CCCC5)cc34)cc2Cl)c1`, for which, in [1], the CC50 was greater than 30 µM. Moreover, the Activity in [2] is reported as greater than 75%. The EC50 in [3] is greater than 2.5 µM; with Plasmodium falciparum, 0.14 µM; in the data set on Leishmania major, 4.3 µM. The Ratio EC50 in data set [4] and in data set [7] was less than 3 in each case. Besides, the selectivity ratio was greater than 7 in data set [5] and greater than 214 in data set [6].
Regarding `Fc1cccc(COc2ccc(Nc3ncnc4cc(C#Cc5ccccn5)sc34)cc2Cl)c1`, the CC50 was determined as 24 µM in [1] and 27 µM in data set [8]. Also, the Activity in [2] is greater than 75%. For the same molecule, the EC50 is 1.3 µM in data set [3], 12 µM with Trypanosoma cruzi, 2 µM with Plasmodium falciparum and 0.38 µM with Leishmania major. Moreover, the selectivity ratio in data set [5] is 63; in [9], 18; in [10] it was 2.3; in data set [6] it was 12.
`CN1CCN(CC#Cc2cc3ncnc(Nc4ccc(OCc5cccc(F)c5)c(Cl)c4)c3s2)CC1`: the CC50 in data set [1] came out at 11 µM; in data set [8], 4.8 µM. Moreover, in [2], the Activity is listed as greater than 75%. In addition, the EC50 in data set [3] was 2.5 µM; in the data set on Trypanosoma cruzi it was 2.1 µM; in the data set on Plasmodium falciparum, 0.64 µM; with Leishmania major it was greater than 15 µM. The Ratio EC50 in data set [4] and in [7] was less than 3 each time. The selectivity ratio in data set [9] was 4.3; in data set [10], 2.3; in data set [6], 17.
Turning to `CCCN(CC#Cc1cc2c(Nc3ccc(OCc4cccc(F)c4)c(Cl)c3)ncnc2s1)CCC`, the values for the CC50 in data set [1] and in data set [8] were 17 µM and 2.2 µM, respectively. The molecule further yielded an Activity in data set [2] of 0%. In addition, the EC50 in the data set on Trypanosoma cruzi worked out at 1.7 µM; in the data set with Plasmodium falciparum, 0.8 µM; with Leishmania major, 1.4 µM. For the same molecule, the Ratio EC50 in data set [4] and in data set [7] was less than 3 throughout. Besides, the selectivity ratio was found to be 12 in [5], 1.3 in data set [10] and 21 in [6].
As for `CN1CCN(CC#Cc2cc3c(Nc4ccc(OCc5cccc(F)c5)c(Cl)c4)ncnc3s2)CC1`, the values for the CC50 in data set [1] and in data set [8] were 15 µM and 6.7 µM, respectively. In addition, the Activity in [2] was greater than 75%. The EC50 in data set [3] is 1 µM; with Trypanosoma cruzi it was 3.5 µM; in the data set on Plasmodium falciparum, 0.26 µM; in the data set with Leishmania major, 8.1 µM. Besides, the Ratio EC50 in data set [4] and in [7] was less than 3 in each case. In addition, the selectivity ratio in data set [5] was found to be 1.9; in [9], 15; in [10] it was 1.9; in data set [6], 58.
As to `CC(C)(C)OC(=O)N1CCC[C@H]1C#Cc1cc2ncnc(Nc3ccc(OCc4cccc(F)c4)c(Cl)c3)c2s1`, the CC50 in data set [1] is greater than 26 µM; in [8] it was greater than 100 µM. Moreover, the Activity in [2] is on record as greater than 75%. Further, the EC50 was 1.2 µM in data set [3], greater than 50 µM in the data set on Trypanosoma cruzi, 1.7 µM with Plasmodium falciparum and 1.6 µM in the data set with Leishmania major. For the same molecule, the selectivity ratio is greater than 16 in data set [5], greater than 22 in [9] and greater than 15 in data set [6].
Take `Fc1cccc(COc2ccc(Nc3ncnc4sc(C#CCN5CCNCC5)cc34)cc2Cl)c1`: the figures for the CC50 in [1] and in data set [8] were 7.7 µM and 3.9 µM, respectively. In [2], this molecule came in with an Activity greater than 75%. The EC50 in [3] stood at 1.9 µM; in the data set with Trypanosoma cruzi, 0.61 µM; in the data set on Plasmodium falciparum, 0.38 µM; in the data set on Leishmania major it was 9.1 µM. Further, the Ratio EC50 in data set [4] and in data set [7] was less than 3 throughout. Moreover, the selectivity ratio was determined as 0.85 in [5], 4.1 in data set [9], 6.4 in [10] and 20 in data set [6].
In the case of `Fc1cccc(COc2ccc(Nc3ncnc4cc(C#CC5CCCC5)sc34)cc2Cl)c1`, the CC50 is greater than 31 µM in data set [1] and greater than 100 µM in data set [8]. This molecule registered an Activity in [2] greater than 75%. In addition, the EC50 in data set [3] was 0.76 µM; with Trypanosoma cruzi, greater than 50 µM; in the data set with Plasmodium falciparum it was 3.6 µM; in the data set with Leishmania major, greater than 15 µM. The selectivity ratio in data set [9] was greater than 41; in data set [6] it was greater than 8.6.
Take `COCC#Cc1cc2ncnc(Nc3ccc(OCc4cccc(F)c4)c(Cl)c3)c2s1`: the CC50 was greater than 33 µM in data set [1] and greater than 50 µM in data set [8]. The Activity in [2] is listed as greater than 75%. Further, the EC50 came out at 3.4 µM in [3], 30.7 µM in the data set on Trypanosoma cruzi, 5.9 µM in the data set on Plasmodium falciparum and 9.4 µM with Leishmania major. Also, the selectivity ratio was greater than 3.5 in [5], greater than 9.7 in data set [9], greater than 1.6 in [10] and greater than 5.6 in data set [6].
`Cc1ccc(C(=O)Nc2ccc(S(=O)(=O)O)c3cc(S(=O)(=O)O)cc(S(=O)(=O)O)c23)cc1NC(=O)c1cccc(NC(=O)Nc2cccc(C(=O)Nc3cc(C(=O)Nc4ccc(S(=O)(=O)O)c5cc(S(=O)(=O)O)cc(S(=O)(=O)O)c45)ccc3C)c2)c1` [SURAMIN] displayed an EC50 in data set [3] of 0.04 µM.
`CS(=O)(=O)CCNCc1ccc(-c2ccc3ncnc(Nc4ccc(OCc5cccc(F)c5)c(Cl)c4)c3c2)o1` [LAPATINIB]: the EC50 in the data set with Trypanosoma brucei was in the range of 1.4 to 1.5 µM.
Consider `CN(C)CC#Cc1cc2c(Nc3ccc(OCc4cccc(F)c4)c(Cl)c3)ncnc2s1`, for which the CC50 in [1] is greater than 32 µM; in [8], 41 µM. The same molecule yielded an Activity in [2] greater than 75%. Besides, the EC50 in [3] was 2.5 µM; with Trypanosoma cruzi, 2.6 µM; in the data set with Plasmodium falciparum it was 1.5 µM; in the data set on Leishmania major it was 5.5 µM. For the same molecule, the selectivity ratio in data set [5] is greater than 5.8; in [9] it was greater than 13; in data set [10] it was 16; in data set [6], greater than 21.
On to `Fc1cccc(COc2ccc(Nc3ncnc4cc(C#CCN5CCCC5)sc34)cc2Cl)c1`, for which the CC50 in data set [1] was determined as 4.9 µM; in data set [8], 6.4 µM. The same molecule showed an Activity in data set [2] greater than 75%. Moreover, the EC50 in data set [3] came out at 0.28 µM; in the data set on Trypanosoma cruzi, 1.8 µM; in the data set with Plasmodium falciparum it was 1.3 µM; in the data set on Leishmania major it was 4.1 µM. The selectivity ratio in data set [5] stood at 1.2; in [9] it was 18; in data set [10] it was 3.6; in data set [6], 3.8.
In the case of `CN1CCN(CC#Cc2ccc3ncnc(Nc4ccc(OCc5cccc(F)c5)c(Cl)c4)c3c2)CC1`, the CC50 worked out at 8.2 µM in data set [1] and 7.2 µM in [8]. Further, in [2], the Activity is greater than 75%. Also, the EC50 in [3] was 1 µM; with Trypanosoma cruzi it was 2.5 µM; with Plasmodium falciparum, 0.16 µM; with Leishmania major, 10 µM. The Ratio EC50 in data set [4] and in data set [7] was less than 3 each time. Besides, the selectivity ratio in data set [5] is 0.8; in data set [9], 8.2; in [10] it was 2.9; in [6] it was 51.
For the molecule `COCC#Cc1cc2c(Nc3ccc(OCc4cccc(F)c4)c(Cl)c3)ncnc2s1`, the CC50 in [1] is 9.5 µM; in [8] it was 1.7 µM. The Activity in [2] amounted to 18%. The EC50 with Trypanosoma cruzi came out at 1.5 µM; with Plasmodium falciparum, 3.02 µM; in the data set on Leishmania major, 7.3 µM. The selectivity ratio was found to be 1.3 in data set [5], 1.1 in data set [10] and 3.2 in data set [6].
For `Fc1cccc(COc2ccc(Nc3ncnc4cc(C#C[C@@H]5CCCN5)sc34)cc2Cl)c1`, the CC50 in [1] came to 9.6 µM; in data set [8], 10 µM. This molecule also gave an Activity in [2] greater than 75%. The EC50 in [3] came out at 0.22 µM; in the data set with Trypanosoma cruzi, 3.7 µM; in the data set on Plasmodium falciparum, 0.94 µM; with Leishmania major, 4.2 µM. The Ratio EC50 in [4] and in data set [7] was less than 3 in each case. The selectivity ratio was determined as 2.3 in [5], 44 in data set [9], 2.7 in data set [10] and 10 in [6].
